# Measured values pooled from the literature.
# Protocols differ between the studies behind these lines.
# Target: Cyclin-G-associated kinase (GAK, Homo sapiens, UniProt O14976)
# Sequence (O14976 1-1311, as in one of the studies): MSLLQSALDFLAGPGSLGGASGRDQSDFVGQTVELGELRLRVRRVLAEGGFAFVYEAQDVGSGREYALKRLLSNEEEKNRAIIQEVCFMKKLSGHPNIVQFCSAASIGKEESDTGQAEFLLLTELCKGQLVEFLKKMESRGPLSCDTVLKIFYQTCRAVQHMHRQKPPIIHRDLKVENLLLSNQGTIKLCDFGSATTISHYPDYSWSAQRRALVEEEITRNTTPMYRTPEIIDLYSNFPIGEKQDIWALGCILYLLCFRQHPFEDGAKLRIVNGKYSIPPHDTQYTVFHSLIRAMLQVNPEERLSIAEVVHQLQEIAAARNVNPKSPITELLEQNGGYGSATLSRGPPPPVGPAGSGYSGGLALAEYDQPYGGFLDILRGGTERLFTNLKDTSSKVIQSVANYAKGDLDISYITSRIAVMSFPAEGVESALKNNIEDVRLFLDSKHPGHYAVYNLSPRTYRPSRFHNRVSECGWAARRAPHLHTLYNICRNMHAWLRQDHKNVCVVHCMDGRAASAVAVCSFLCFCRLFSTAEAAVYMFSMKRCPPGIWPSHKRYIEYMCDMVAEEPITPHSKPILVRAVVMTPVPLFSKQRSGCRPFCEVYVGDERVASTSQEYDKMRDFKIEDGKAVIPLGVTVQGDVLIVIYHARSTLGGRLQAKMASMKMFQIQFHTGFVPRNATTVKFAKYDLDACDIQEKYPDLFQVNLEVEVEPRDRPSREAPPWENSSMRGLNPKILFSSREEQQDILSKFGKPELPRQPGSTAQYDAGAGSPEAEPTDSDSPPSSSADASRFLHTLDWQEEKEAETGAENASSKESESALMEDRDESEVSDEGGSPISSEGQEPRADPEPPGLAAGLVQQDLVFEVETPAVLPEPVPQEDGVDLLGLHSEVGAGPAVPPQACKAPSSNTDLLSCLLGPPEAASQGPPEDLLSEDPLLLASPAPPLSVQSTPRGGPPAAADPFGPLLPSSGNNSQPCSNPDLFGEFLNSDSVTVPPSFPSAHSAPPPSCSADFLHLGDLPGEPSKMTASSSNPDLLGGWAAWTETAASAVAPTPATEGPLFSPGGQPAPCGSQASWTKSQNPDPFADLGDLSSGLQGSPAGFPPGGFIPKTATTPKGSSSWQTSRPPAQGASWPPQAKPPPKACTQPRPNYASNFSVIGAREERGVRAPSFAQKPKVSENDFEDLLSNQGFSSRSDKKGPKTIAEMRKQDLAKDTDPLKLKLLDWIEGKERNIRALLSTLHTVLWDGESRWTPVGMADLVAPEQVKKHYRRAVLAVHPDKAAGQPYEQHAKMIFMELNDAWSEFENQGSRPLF
Structure (SMILES),observed,action,technique,tested at,endpoint,value
CC(C)S(=O)(=O)c1ccc2nccc(Nc3ccc4sc(C5CCCC5)nc4c3)c2c1,enzyme activity,inhibitor,,1 µM,activity vs control,101%
C=CC(=O)N1CCC([C@@H]2CCNc3c(C(N)=O)c(-c4ccc(Oc5ccccc5)cc4)nn32)CC1,enzyme activity,inhibitor,,1 µM,inhibition,20%
Cc1cc(O)c(-c2ccc([C@@H](C)CN(C)C)cc2)c2c1[nH]c(=O)c1sccc12,enzyme activity,inhibitor,,0.1 µM,inhibition,0.133%
C1=C/COCc2cc(ccc2OCCN2CCCC2)Nc2nccc(n2)-c2cccc(c2)COC/1,binding,,,0.1 µM,remaining binding,31%
C#Cc1cc(-c2cc(Nc3nc(N[C@@H](C)c4ccc(F)cn4)ncc3Cl)n[nH]2)ccc1C=O,enzyme activity,inhibitor,,0.2 µM,inhibition,18.7%
CN1CCN(C(=O)c2ccc(NC(=O)Nc3ccc(N(C)c4ccnc(Nc5ccc(CS(C)(=O)=O)cc5)n4)cc3)cc2)CC1,binding,,competition with immobilised ligand,1 µM,remaining binding,18%
CO[C@@H]1[C@H](N(C)C(=O)c2ccccc2)C[C@H]2O[C@]1(C)n1c3ccccc3c3c4c(c5c6ccccc6n2c5c31)C(=O)NC4,enzyme activity,inhibitor,,1 µM,inhibition,74%
Cc1ccc(NC(=O)c2ccnc(C(F)(F)F)c2)cc1-c1cc(OCCO)nc(N2CCOCC2)c1,binding,,competition with immobilised ligand,1 µM,remaining binding,95%
CCCCC(=O)Nc1ccc(-c2ccc3ncn(CCC)c(=O)c3c2)cn1,binding,,competition with immobilised ligand,0.5 µM,remaining binding,100%
